Experimental data: ChEMBL document CHEMBL3769305, “Glucose-functionalized amino-OPEs as biocompatible photosensitizers in PDT” (Eur J Med Chem, 2016)
Activity calls are given as the source filed them. The rule behind the calls is not given here.

How the values were obtained:
[1] = Phototoxicity against human Hep2 cells assessed as cell lethality at 3 to 250 uM incubated for 6 hrs followed by UV irradiation at 1 J/cm'2 measured after 24 hrs by MTT assay; type: functional, HEp-2
Method in brief: (§1)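 Cultures at 60–70% confluence were loaded with the photosensitizer for 6 h in medium with 1% FBS and <0.5% DMSO. Medium was then replaced and cells were irradiated with UVA (300–400 nm, 15.9 W/m² at 10 cm), then washed and kept in complete medium for 24 h. Survival was read by MTT (50 µg/mL, 4 h, 542 nm) as % of untreated control OD.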

[2] = Drug uptake in human Hep2 cells at 1 uM after 6 hrs by fluorescence microscopy; type: ADME, cell-based; settings: hep-2, 6 h
Method in brief: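 Cells on glass coverslips at 60–70% confluence were exposed to 1×10^-6 M compound in medium with 1% FBS (DMSO <0.5%) for 6 h at 37 °C. After two PBS washes they were imaged live under UV excitation (365 nm), with blue excitation (460–490 nm) also used. Untreated cells served as autofluorescence controls.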

[3] = Dark toxicity against human HeLa cells assessed as cell survival at 3 uM incubated for 6 hrs measured after 24 hrs by MTT assay; type: cell-based; settings: read-out: Survival
Method in brief: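 Cells (HaCaT and HeLa in DMEM, HEp-2 in RPMI, each with 10% FBS, at 37 °C and 5% CO2) were treated at 60–70% confluence. The compound was added from a 10^-3 M DMSO stock in medium with 1% FBS (final DMSO <0.5%) at 3·10^-6 to 2.5·10^-5 M and kept in the dark (6 h per table footnote, 18 h per methods). After 24 h, MTT at 50 µg/mL for 4 h, read at 542 nm as % of control OD.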

HEp-2 [4] = assay: Induction of morphological changes in human Hep2 cells assessed as nuclear retraction at LD50 after 24 hrs by Hoechst 33258 staining-based fluorescence microscopy in presence of UVA light; type: functional, cell-based
[5] = Drug uptake in endoplasmic reticulum of human HeLa cells at 1 uM after 6 hrs by ER-tracker dye-based fluorescence microscopy; type: ADME, cell-based
Method in brief: (§2)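 Cells grown on glass coverslips were incubated with 1×10^-6 M photosensitizer for 6 h at 37 °C, washed twice in PBS and imaged live by fluorescence microscopy. Organelle probes (ER-Tracker, ex 374/em 430 nm; NBD-Golgi, ex 466/em 536 nm) were applied for 30 min at the supplier's concentrations, and their patterns were compared with the compound signal.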

[6] = Induction of microtubule disruption in human HaCaT cells assessed as appearance of apoptotic morphology at LD50 after 24 hrs by immunofluorescence assay in presence of UVA light; type: cell-based
HeLa [7] = assay: Induction of apoptosis in human HeLa cells at LD50 after 24 hrs by acridine orange/ethidium bromide staining-based assay in presence of 0.25 to 0.5 J/cm'2 UVA light; type: functional, cell-based
HeLa [8] = assay: Induction of microtubule disruption in human HeLa cells assessed as increase in altered metaphase at LD50 after 24 hrs by immunofluorescence assay in presence of UVA light; type: cell-based
HeLa [9] = assay: Induction of morphological changes in human HeLa cells assessed as nuclear retraction at LD50 after 24 hrs by Hoechst 33258 staining-based fluorescence microscopy in presence of UVA light; type: functional, cell-based
HeLa [10] = assay: Phototoxicity against human HeLa cells incubated for 6 hrs followed by UV irradiation at 0.25 J/cm'2 measured after 24 hrs by MTT assay; type: functional; method in brief: as §1
[11] = Induction of microtubule disruption in human HaCaT cells at LD50 after 24 hrs by immunofluorescence assay in presence of UVA light; type: cell-based
HEp-2 [12] = assay: Induction of apoptotic morphological changes in human Hep2 cells at LD50 after 24 hrs by Hoechst 33258 staining-based fluorescence microscopy in presence of UVA light; type: functional, cell-based
[13] = Induction of singlet-oxygen generation at 5 x 10^-5 M irradiated at 380 nm by uric acid degradation assay; type: physicochemical; settings: 0.38 µM
HeLa [14] = assay: Induction of necrosis in human HeLa cells at LD50 after 24 hrs by acridine orange/ethidium bromide staining-based assay in presence of 0.25 to 0.5 J/cm'2 UVA light; type: functional, cell-based
HeLa [15] = assay: Induction of microtubule disruption in human HeLa cells assessed as appearance of extrapoles at LD50 after 24 hrs by immunofluorescence assay in presence of UVA light; type: cell-based
HEp-2 [16] = assay: Induction of necrotic morphological changes in human Hep2 cells at LD50 after 24 hrs by Hoechst 33258 staining-based fluorescence microscopy in presence of UVA light; type: functional, cell-based
HaCaT = assay: Induction of cell morphological changes in human HaCaT cells assessed as cytoplasmic retraction at 3 to 5 uM after 24 hrs by Hoechst 33258 staining-based phase contrast microscopy in presence of UVA light
HEp-2 [17] = assay: Induction of necrosis in human Hep2 cells at LD50 after 24 hrs by acridine orange/ethidium bromide staining-based assay in presence of 0.25 to 0.5 J/cm'2 UVA light; type: functional, cell-based
Method in brief: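 Cells (HaCaT, HeLa in DMEM; HEp-2 in RPMI; 10% FBS) at 60–70% confluence were incubated 6 h with 3·10^-6 M photosensitizer (DMSO stock diluted in medium with 1% FBS, final DMSO <0.5%). Medium was replaced and cells were given 0.25 J/cm² UVA (300–400 nm). 24 h later, cells were stained live with 50 µg/ml AO plus 50 µg/ml EtBr in PBS. Within 15 min, 200 cells per condition were scored as living, rounded, apoptotic or necrotic.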

HeLa [18] = assay: Induction of cell morphological changes in human HeLa cells assessed as cytoplasmic vacuolization at 3 to 5 uM after 24 hrs by Hoechst 33258 staining-based phase contrast microscopy in presence of UVA light; type: functional
HeLa [19] = assay: Phototoxicity against human HeLa cells assessed as cell lethality at 3 to 250 uM incubated for 6 hrs followed by UV irradiation at 2 J/cm'2 measured after 24 hrs by MTT assay; type: functional; method in brief: as §1
[20] = Drug uptake in endoplasmic reticulum of human Hep2 cells at 1 uM after 6 hrs by ER-tracker dye-based fluorescence microscopy; type: ADME, cell-based; settings: hep-2, 6 h; method in brief: as §2
HeLa [21] = assay: Phototoxicity against human HeLa cells assessed as cell lethality at 3 to 250 uM incubated for 6 hrs followed by UV irradiation at 0.5 J/cm'2 measured after 24 hrs by MTT assay; type: functional; method in brief: as §1
[22] = Phototoxicity against human Hep2 cells incubated for 6 hrs followed by UV irradiation at 0.25 J/cm'2 measured after 24 hrs by MTT assay; type: functional, HEp-2; method in brief: as §1
HEp-2 [23] = assay: Induction of cell morphological changes in human Hep2 cells assessed as cytoplasmic vacuolization at 3 to 5 uM after 24 hrs by Hoechst 33258 staining-based phase contrast microscopy in presence of UVA light; type: functional
[24] = Induction of singlet-oxygen generation at 5 x 10^-5 M irradiated at 390 nm by uric acid degradation assay; type: physicochemical; settings: 0.39 µM

Compound	mortality [1] [%]	Drug uptake [2]	viability at 6 h, 3 µM [3] [%]	Activity (HEp-2 [4])	Drug uptake [5]	Activity [6]	Activity (HeLa [7])	Activity (HeLa [8])	Activity (HeLa [9])	LD50 (HeLa [10]) [×10⁻⁶ M]	Activity [11]	Activity (HEp-2 [12])	Activity (HeLa [14])	Activity (HeLa [15])	Activity (HEp-2 [16])	Activity (HaCaT)	Activity (HEp-2 [17])	Activity (HeLa [18])	mortality (HeLa [19]) [%]	Drug uptake [20]	also measured
COc1cc(C#Cc2ccc(C#Cc3cc(OC)c(C#CCO[C@@H]4O[C@H](CO)[C@@H](O)[C@H](O)[C@H]4O)cc3OC)c(N(C)C)c2)c(OC)cc1C#CCO[C@@H]1O[C@H](CO)[C@@H](O)[C@H](O)[C@H]1O	>50	Active	96.4	Active	Active	Toxic	Active	Active	Active	3	Toxic	Active	Active	Active	Active	Toxic	Active	Active	>50	Active	Activity [13]: Active; mortality (HeLa [21]): >50%; LD50 [22]: 3 ×10⁻⁶ M; Activity (HEp-2 [23]): Active
COc1cc(C#Cc2ccc(C#CCO[C@@H]3O[C@H](CO)[C@@H](O)[C@H](O)[C@H]3O)cc2N(C)C)c(OC)cc1C#Cc1ccc(C#CCO[C@@H]2O[C@H](CO)[C@@H](O)[C@H](O)[C@H]2O)cc1N(C)C	>50	Active	96.6	Active	Active	Toxic	Active	Active	Active	3	Toxic	Active	Active	Active	Active	Toxic	Active	Active	>50	Active	Activity [24]: Active; mortality (HeLa [21]): >50%; LD50 [22]: 3 ×10⁻⁶ M; Activity (HEp-2 [23]): Active
